{"data": "Results from different studies", "effect on": "enzyme activity", "action": "inhibitor", "KIT": "Mast/stem cell growth factor receptor Kit (KIT, Homo sapiens, UniProt P10721)", "PIK3CD": "Phosphatidylinositol 4,5-bisphosphate 3-kinase catalytic subunit delta isoform (PIK3CD, Homo sapiens, UniProt O00329)", "note": "Compare with care: the assays were run in different laboratories."}
{"Structure (SMILES)": "Cc1n[nH]c2ccc3nc(-c4ccc(C(=O)NCCN(C)C)cc4F)c4c(c3c12)CCCCC4", "target": "KIT", "IC50": "261 nM"}
{"Structure (SMILES)": "O=C1C(=Nc2ccc(Cl)cc2)c2ccccc2N1Cc1ccc([N+](=O)[O-])cc1", "target": "PIK3CD", "method": "ADP detection", "IC50": "30.5 nM"}
{"Structure (SMILES)": "CN(C)C(=O)c1cc2cnc(Nc3ccc(-c4cccc5c(=O)cc(N6CCNCC6)oc45)cc3)nc2n1C1CCCC1", "target": "PIK3CD", "method": "radiometric", "IC50": "2300 nM"}
{"Structure (SMILES)": "O=C(NO)c1ccc(Cn2cnc3c(Nc4ccc(Cl)cc4)ncnc32)cc1", "target": "RAC-beta serine/threonine-protein kinase (AKT2, Homo sapiens, UniProt P31751)", "method": "radiometric", "IC50": "> 20000 nM"}
{"Structure (SMILES)": "CCc1ccc(N=C2C(=O)Nc3ccccc32)cc1", "target": "PIK3CD", "method": "ADP detection", "IC50": "455 nM"}
{"Structure (SMILES)": "CN(C)C(=O)c1cc2cnc(Nc3ccc(-c4cccc5c(=O)cc(N6CCOCC6)oc45)cn3)nc2n1C1CCCC1", "target": "PIK3CD", "method": "radiometric", "IC50": "2390 nM"}
{"Structure (SMILES)": "CN(C)CCNC(=O)c1ccc(-c2nc3ccc4[nH]ncc4c3c3c2CCCC3)c(F)c1", "target": "KIT", "IC50": "887 nM"}
{"Structure (SMILES)": "O=C1C(=Nc2ccc(Cl)cc2Br)c2ccccc2N1Cc1ccc([N+](=O)[O-])cc1", "target": "PIK3CD", "method": "ADP detection", "IC50": "50.9 nM"}
{"Structure (SMILES)": "Cc1n[nH]c2ccc3nc(-c4ccc(C(=O)NCCN(C)C)cc4)c4c(c3c12)CCCCC4", "target": "KIT", "IC50": "328 nM"}
{"Structure (SMILES)": "CN(C)C(=O)c1cc2cnc(Nc3cncc(-c4ccc5c(=O)cc(N6CCOCC6)oc5c4)c3)nc2n1C1CCCC1", "target": "PIK3CD", "method": "radiometric", "IC50": "137 nM"}
{"Structure (SMILES)": "CN(C)CCNC(=O)c1ccc(-c2nc3ccc4[nH]ncc4c3c3c2CCCC3)cc1", "target": "KIT", "IC50": "> 1000 nM"}
{"Structure (SMILES)": "CNC(=O)[C@H](Cc1c[nH]c2ccccc12)NC(=O)[C@@H](CC(=O)NO)CC(C)C", "target": "Matrix metalloproteinase-14 (MMP14, Homo sapiens, UniProt P50281)", "IC50": "1.37 nM"}
{"Structure (SMILES)": "C=CC(=O)Nc1cccc(Oc2nc(Nc3ccc(N4CCN(C)CC4)cc3)nc3ccoc23)c1", "target": "Tyrosine-protein kinase BTK (BTK, Homo sapiens, UniProt Q06187)", "IC50": "< 0.254 nM"}
{"Structure (SMILES)": "COc1ccc(-c2cc(=O)c3ccc(Nc4ncc5cc(C(=O)N(C)C)n(C6CCCC6)c5n4)cc3o2)cc1", "target": "PIK3CD", "method": "radiometric", "IC50": "9790 nM"}
{"Structure (SMILES)": "COc1cc(N=C2C(=O)Nc3ccccc32)cc(OC)c1", "target": "PIK3CD", "method": "ADP detection", "IC50": "48.3 nM"}
{"Structure (SMILES)": "CN(C)C(=O)c1cc2cnc(Nc3cc(C(F)(F)F)c(-c4cccc5c(=O)cc(N6CCOCC6)oc45)cn3)nc2n1C1CCCC1", "target": "PIK3CD", "method": "radiometric", "IC50": "95 nM"}
{"Structure (SMILES)": "CC(C)c1cccc(C(C)C)c1N=C1C(=O)N(Cc2cccc(Cl)c2)c2ccccc21", "target": "PIK3CD", "method": "ADP detection", "IC50": "238 nM"}
{"Structure (SMILES)": "Oc1ccc(-c2nc(-c3ccncc3)c(-c3ccc(F)cc3)[nH]2)cc1", "target": "Tau-tubulin kinase 1 (TTBK1, Homo sapiens, UniProt Q5TCY1)", "IC50": "25500 nM"}
{"Structure (SMILES)": "CN1CCN(c2cc(=O)c3ccc(Nc4ncc5cc(C(=O)N(C)C)n(C6CCCC6)c5n4)cc3o2)CC1", "target": "PIK3CD", "method": "radiometric", "IC50": "> 10000 nM"}
{"Structure (SMILES)": "C=CCN1C(=O)C(=Nc2cccc(C)c2)c2ccccc21", "target": "PIK3CD", "method": "ADP detection", "IC50": "81.2 nM"}
